This passage reports IC50, solubility and t1/2 results from ChEMBL document CHEMBL5223075, “Discovery of thienothiazolocarboxamide analogues as novel anti-tubercular agent” (Bioorg Med Chem, 2020).

In brackets after ≈: the same amount, converted by molar mass.

For data set [1], the system named is Mycobacterium tuberculosis. The data set is described as follows: Antitubercular activity against Mycobacterium tuberculosis H37Rv ATCC 27294 expressing the green fluorescence protein assessed as inhibition of bacterial growth by measuring GFP fluorescence incubated for 5 days by fluorescence based plate reader analysis. The settings on record: H37Rv ATCC 27294, 120 h. In kind it is functional, organism-based. An outline of the steps:
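H37Rv-GFP was grown 14 days in 7H9/OADC/Tween/glycerol/hygromycin, washed, and seeded at ~3×10^6 CFU/mL. Compounds were given as 10-point 2-fold series starting at 20 or 1 µM, in 1% DMSO final. Plates ran 5 days at 37°C, 5% CO2, with rifampicin 1 µg/mL as positive control. GFP fluorescence was read and IC50 taken from a 4-parameter sigmoid fit.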

In data set [2] the test system is Mycobacterium tuberculosis. The data set is described as follows: Antitubercular activity against Mycobacterium tuberculosis H37Rv ATCC 27294 expressing the green fluorescence protein infected in mouse RAW264.7 cells assessed as inhibition of bacterial growth pre-infected with cell followed by compound addition and measured after 5 days by Hoechst 33342 staining based analysis. It is filed as functional, organism-based. The settings on record: H37Rv ATCC 27294, RAW264.7, 120 h. Summed up:
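RAW 264.7 cells, passages 2-9, were infected with washed H37Rv-GFP at MOI 20 for 2 h at 37°C with shaking. Cells were washed and plated at 20,000/well over 2-fold compound dilutions for 5 days. Nuclei were stained with 5 µM Hoechst (final) and 3 fields/well imaged. Four parameters (cell count, bacterial area, area per infected cell, infected-cell ratio) were each fitted by 4-parameter sigmoid, and the IC50s averaged.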

The nature of data set [3]: Solubility of the compound at pH 7.4. It is filed as physicochemical. The settings on record: buffer.
Data set [4] in a line: Solubility of the compound at pH 2.1. In kind it is physicochemical. The following applies: buffer.
Data set [5] can be described thus: Metabolic stability in human liver microsome assessed as phase I mediated metabolite formation by measuring half-life. It is filed as ADME. The settings on record: microsomes. (In general: Microsomes from liver hold many membrane-bound enzymes, among them those of drug oxidation.)
Data set [6] can be described thus: Metabolic stability in mouse liver microsome assessed as phase I mediated metabolite formation by measuring half-life. In kind it is ADME. The following applies: microsomes.

For the compound `O=C(Nc1ccc(-c2ccc(F)cc2)cn1)c1cc2sc(NCCN3CCOCC3)nc2s1`, the IC50 was 4700 nM in data set [1] and 360 nM in data set [2]. For the same compound, the solubility in data set [3] came to 0.56 µg/mL (≈ 1.16 µM); in data set [4], 44.2 µg/mL (≈ 91.4 µM).
With `COc1ccc(C(=O)Nc2cc3sc(N4CCCCC4)nc3s2)cc1`, the half-maximal inhibitory concentration (IC50) in data set [1] and in data set [2] was more than 20000 nM each time.
Consider `CO[C@H]1/C=C/O[C@@]2(C)Oc3c(C)c(O)c4c(O)c(c(/C=N/N5CCN(C)CC5)c(O)c4c3C2=O)NC(=O)/C(C)=C\C=C\[C@H](C)[C@H](O)[C@@H](C)[C@@H](O)[C@@H](C)[C@H](OC(C)=O)[C@@H]1C` [RIFAMPIN], for which the concentration for half-maximal inhibition (IC50) in data set [1] came to 10 nM; in data set [2] it was 60 nM.
Turning to `Cc1nc2cc(NC(=O)c3cc4sc(N5CCC(O)CC5)nc4s3)ccc2o1`, the figures for the concentration for half-maximal inhibition (IC50) in data set [1] and in data set [2] were 640 nM and 460 nM, respectively. In addition, the t1/2 in data set [5] and in data set [6] was more than 60 min throughout. Besides, the solubility amounted to 2.4 µg/mL (≈ 5.79 µM) in data set [3] and 9.7 µg/mL (≈ 23.4 µM) in data set [4].
As for `O=C(Nc1ccc(-c2ccc(F)cc2)nc1)c1cc2sc(NCCN3CCOCC3)nc2s1`, the IC50 in data set [1] was 4600 nM; in data set [2], 370 nM. Moreover, the results for the solubility in data set [3] and in data set [4] were 0.57 µg/mL (≈ 1.18 µM) and more than 50 µg/mL, respectively.
Take `Cc1nc2cc(NC(=O)c3cc4sc(N(C)CCO)nc4s3)ccc2o1`: the figures for the IC50 in data set [1] and in data set [2] were 880 nM and 1300 nM, respectively. Further, the t1/2 in data set [5] is more than 60 min; in data set [6], 37.7 min. Further, the solubility in data set [3] was 4.5 µg/mL (≈ 11.6 µM); in data set [4], 20.6 µg/mL (≈ 53 µM).
As for `O=C(Nc1ccc(O)cc1)c1cc2sc(N3CCCCC3)nc2s1`, the figures for the IC50 in data set [1] and in data set [2] were 4800 nM and 2750 nM, respectively.
Consider `COc1ccc(NC(=O)c2cc3sc(N4CCOCC4)nc3s2)cc1`, for which the concentration for half-maximal inhibition (IC50) turned out to be 1100 nM in data set [1] and 210 nM in data set [2]. For the same compound, the t1/2 in data set [5] is 57.6 min; in data set [6], more than 60 min.
Take `O=C(Nc1ccc(-c2ccc(Cl)cn2)cc1)c1cc2sc(NCCN3CCOCC3)nc2s1`: the half-maximal inhibitory concentration (IC50) came to 3200 nM in data set [1] and 210 nM in data set [2]. Further, the solubility in data set [3] is 0.2 µg/mL (≈ 0.4 µM); in data set [4], 43.4 µg/mL (≈ 86.8 µM).
As to `O=C(Nc1ccc(-c2ccc(C(F)(F)F)cn2)cc1)c1cc2sc(NCCN3CCOCC3)nc2s1`, the 50% inhibitory concentration (IC50) in data set [1] worked out at 4500 nM; in data set [2], 210 nM. The solubility stood at 9.8 µg/mL (≈ 18.4 µM) in data set [3] and 44.3 µg/mL (≈ 83 µM) in data set [4].
Turning to `COc1ccc(NC(=O)c2cc3sc(N4CCC(F)(F)CC4)nc3s2)cc1`, the IC50 in data set [1] was found to be 1100 nM; in data set [2], 330 nM.
Consider `Cc1nc2cc(NC(=O)c3cc4sc(N5CC(C)OC(C)C5)nc4s3)ccc2o1` (configuration not stated), for which the IC50 in data set [1] was found to be 1100 nM; in data set [2], 250 nM.
Regarding `O=C(Nc1ccc(-c2ccc(F)nc2)cc1)c1cc2sc(NCCN3CCOCC3)nc2s1`, the half-inhibitory concentration (IC50) in data set [1] was 610 nM; in data set [2], 100 nM. Further, the results for the t1/2 in data set [5] and in data set [6] were 25.1 min and 45.6 min, respectively. The solubility was 1.1 µg/mL (≈ 2.27 µM) in data set [3] and 1.5 µg/mL (≈ 3.1 µM) in data set [4].
Turning to `Cc1nc2cc(NC(=O)c3cc4sc(N(C)CCCO)nc4s3)ccc2o1`, the IC50 in data set [1] was 1000 nM; in data set [2], 700 nM.
For `COc1ccc(-c2ccc(NC(=O)c3cc4sc(NCCN5CCOCC5)nc4s3)cc2)nc1`, the concentration for half-maximal inhibition (IC50) in data set [1] worked out at 1350 nM; in data set [2] it was 190 nM. Besides, the t1/2 in data set [5] and in data set [6] was less than 30 min throughout. Further, the solubility was 0.2 µg/mL (≈ 0.404 µM) in data set [3] and more than 50 µg/mL in data set [4].
On to `Cc1nc2cc(NC(=O)c3cc4sc(NCCN5CCOCC5)nc4s3)ccc2o1`, for which the 50% inhibitory concentration (IC50) in data set [1] came out at 1350 nM; in data set [2], 470 nM. Further, the t1/2 in data set [5] and in data set [6] was more than 60 min in each case. The solubility in data set [3] is 2.1 µg/mL (≈ 4.73 µM); in data set [4], 37.1 µg/mL (≈ 83.6 µM).
As to `Cc1nc2cc(NC(=O)c3cc4sc(N5CCC(CO)CC5)nc4s3)ccc2o1`, the IC50 in data set [1] is 500 nM; in data set [2], 230 nM.
Taken in the same sequence, the figures for `COc1ccc(NC(=O)c2cc3sc(N(C)C)nc3s2)cc1` were 1600 nM and 270 nM.
`Cc1ccc(-c2ccc(NC(=O)c3cc4sc(NCCN5CCOCC5)nc4s3)cc2)nc1`: the 50% inhibitory concentration (IC50) came out at 1350 nM in data set [1] and 310 nM in data set [2]. Also, the t1/2 is 20.9 min in data set [5] and 27.1 min in data set [6]. In addition, the solubility was found to be 1.3 µg/mL (≈ 2.71 µM) in data set [3] and 52.3 µg/mL (≈ 109 µM) in data set [4].
In the case of `COc1ccc(NC(=O)c2cc3sc(N4CCCCC4)nc3s2)cc1`, the results for the IC50 in data set [1] and in data set [2] were 830 nM and 170 nM, respectively.
Regarding `COc1ccc(NC(=O)c2cc3sc(N4CCN(C)CC4)nc3s2)cc1`, the IC50 came to 1300 nM in data set [1] and 110 nM in data set [2].
For `COc1ccc(NCc2cc3sc(N4CCCCC4)nc3s2)cc1`, in that order: more than 20000 nM and more than 20000 nM.
For the compound `COc1ccc(CNC(=O)c2cc3sc(N4CCCCC4)nc3s2)cc1`, the 50% inhibitory concentration (IC50) in data set [1] and in data set [2] was more than 20000 nM each time.
For `COc1ccc(N(C)C(=O)c2cc3sc(N4CCCCC4)nc3s2)cc1`, the concentration for half-maximal inhibition (IC50) in data set [1] and in data set [2] was more than 20000 nM each time.
With `NNC(=O)c1ccncc1` [ISONIAZID], the concentration for half-maximal inhibition (IC50) in data set [1] came to 400 nM; in data set [2], 350 nM.
For `O=C(Nc1ccc(Cl)cc1)c1cc2sc(N3CCCCC3)nc2s1`, in that order: 1100 nM and 110 nM.
With `COc1cc(NC(=O)c2cc3sc(N4CCCCC4)nc3s2)cc(OC)c1`, the concentration for half-maximal inhibition (IC50) in data set [1] and in data set [2] was more than 20000 nM throughout. The t1/2 in data set [5] is 24.5 min; in data set [6], 33.6 min.
Take `COc1ccc(NC(=O)c2cc3sc(N4CCNCC4)nc3s2)cc1`: the IC50 in data set [1] was found to be 13700 nM; in data set [2], 2100 nM.

What is called IC50 is the concentration that gives 50% inhibition. Usually solubility stands for the concentration that dissolves in the medium under given conditions. Lower therefore signals a poorly soluble substance.
